B1: Osa-1-4 twister ribozyme (parent)
chain: CCGCCUAACACUGCCAAUGCCGGUCCCAAGCCCGGAUAAAAGUGGAGGGGGCGG

Variants of: B1
Experiment: self-cleavage, relative activity (ratio to wild type); higher = more cleavage; co-transcriptional
Procedure, shortened: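 The 48 positions downstream of the cleavage site in a 54-nucleotide Oryza sativa twister ribozyme template were synthesised at 97 % wild-type base and 1 % of each other base. The template was transcribed in vitro at 37 °C for 2 h, with self-cleavage allowed during transcription. Reads with or without upstream sequence after deep sequencing marked cleavage status, and relative activity is fraction cleaved normalised to wild type.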

Variant | self-cleavage
C26G U37C | 0.1
C26G U37G | 0.1
C26G U43A | 0.09
C26G U43C | 0.07
C26G U43G | 0.07
C26U | 0.98
C26U C9A | 0.26
C26U C9G | 0.24
C26U C9U | 0.55
C26U C27A | 0.07
C26U C27G | 0.06
C26U C27U | 0.24
C26U C31A | 0.05
C26U C31G | 0.07
C26U C31U | 0.16
C26U C32A | 0.06
C26U C32G | 0.27
C26U C32U | 0.09
C26U C33A | 0.09
C26U C33G | 0.07
C26U C33U | 0.32
C26U C52A | 0.71
C26U C52G | 0.84
C26U C52U | 0.98

Variant | self-cleavage
C26U G13A | 0.05
C26U G13C | 0.02
C26U G13U | 0.03
C26U G19A | 0.14
C26U G19C | 0.04
C26U G19U | 0.05
C26U G22A | 0.91
C26U G22C | 0.08
C26U G22U | 0.74
C26U G23A | 0.15
C26U G23C | 0.04
C26U G23U | 0.04
C26U G30A | 0.03
C26U G30C | 0.04
C26U G30U | 0.03
C26U G34A | 0.92
C26U G34C | 0.56
C26U G34U | 0.83
C26U G35A | 0.9
C26U G35C | 0.09
C26U G35U | 0.88
C26U G42A | 0.13
C26U G42C | 0.1
C26U G42U | 0.04

Variant | self-cleavage
C26U G44A | 0.4
C26U G44C | 0.92
C26U G44U | 0.71
C26U G45A | 0.07
C26U G45C | 0.04
C26U G45U | 0.04
C26U G47A | 0.08
C26U G47C | 0.07
C26U G47U | 0.06
C26U G48A | 0.82
C26U G48C | 0.1
C26U G48U | 0.08
C26U G49A | 0.06
C26U G49C | 0.06
C26U G49U | 0.06
C26U G50A | 0.92
C26U G50C | 0.26
C26U G50U | 0.52
C26U G51A | 0.45
C26U G51C | 0.07
C26U G51U | 0.17
C26U G53A | 0.22
C26U G53C | 0.08
C26U G53U | 0.11

Variant | self-cleavage
C26U G54A | 0.38
C26U G54C | 0.3
C26U G54U | 0.62
C26U U12A | 0.2
C26U U12C | 0.09
C26U U12G | 0.23
C26U U18A | 0.88
C26U U18C | 0.88
C26U U18G | 0.93
C26U U24A | 0.06
C26U U24C | 0.07
C26U U24G | 0.04
C26U U37A | 0.79
C26U U37C | 1
C26U U37G | 1.03
C26U U43A | 0.32
C26U U43C | 0.14
C26U U43G | 0.15
C27A | 0.37
C27A C9A | 0.09
C27A C9G | 0.1
C27A C9U | 0.07
C27A C31A | 0.06
C27A C31G | 0.04

Variant | self-cleavage
C27A C31U | 0.09
C27A C32A | 0.09
C27A C32G | 0.06
C27A C32U | 0.06
C27A C33A | 0.09
C27A C33G | 0.04
C27A C33U | 0.1
C27A C52A | 0.23
C27A C52G | 0.25
C27A C52U | 0.33
C27A G13A | 0.03
C27A G13C | 0.01
C27A G13U | 0.02
C27A G19A | 0.09
C27A G19C | 0.03
C27A G19U | 0.04
C27A G22A | 0.1
C27A G22C | 0.03
C27A G22U | 0.06
C27A G23A | 0.06
C27A G23C | 0.03
C27A G23U | 0.04
C27A G30A | 0.02
C27A G30C | 0.03

Variant | self-cleavage
C27A G30U | 0.03
C27A G34A | 0.18
C27A G34C | 0.09
C27A G34U | 0.17
C27A G35A | 0.39
C27A G35C | 0.07
C27A G35U | 0.16
C27A G42A | 0.08
C27A G42C | 0.06
C27A G42U | 0.05
C27A G44A | 0.1
C27A G44C | 0.14
C27A G44U | 0.14
C27A G45A | 0.06
C27A G45C | 0.03
C27A G45U | 0.07
C27A G47A | 0.24
C27A G47C | 0.36
C27A G47U | 0.83
C27A G48A | 0.04
C27A G48C | 0.05
C27A G48U | 0.04
C27A G49A | 0.04
C27A G49C | 0.03

Variant | self-cleavage
C27A G49U | 0.04
C27A G50A | 0.22
C27A G50C | 0.08
C27A G50U | 0.1
C27A G51A | 0.1
C27A G51C | 0.05
C27A G51U | 0.05
C27A G53A | 0.09
C27A G53C | 0.05
C27A G53U | 0.06
C27A G54A | 0.12
C27A G54C | 0.11
C27A G54U | 0.35
C27A U12A | 0.07
C27A U12C | 0.06
C27A U12G | 0.11
C27A U18A | 0.27
C27A U18C | 0.26
C27A U18G | 0.34
C27A U24A | 0.04
C27A U24C | 0.06
C27A U24G | 0.02
C27A U37A | 0.26
